Data: ChEMBL document CHEMBL4699585, “Evaluation of the Pharmacophoric Role of the O-O Bond in Synthetic Antileishmanial Compounds: Comparison between 1,2-Dioxanes and Tetrahydropyrans” (J Med Chem, 2020)
Activity calls are given as the source filed them. The calls are words filed in the database; no cut-off is given here.

Assays:
Leishmania donovani [1] = assay: Antileishmanial activity against sitamaquine-resistant wild type promastigote stage of Leishmania donovani MHOM/ET/67/HU3 infected in mouse macrophages assessed as reduction in parasite viability measured after 48 hrs by Giemsa staining-based assay; assay type: functional, organism-based; details: MHOM/ET/67/HU3, Macrophage
Leishmania donovani [2] = assay: Antileishmanial activity against wild type promastigote stage of Leishmania donovani LV9 infected in mouse macrophages assessed as reduction in parasite viability measured after 48 hrs by Giemsa staining-based assay; assay type: functional, organism-based; details: LV9, 48 h
Leishmania donovani [3] = assay: Antileishmanial activity against amastigotes stage of Leishmania donovani D10 infected in mouse RAW264.7 cells assessed as reduction in cell viability incubated from 24 to 72 hrs by Giemsa staining-based assay; assay type: functional, organism-based; details: D10, RAW264.7
Leishmania donovani [4] = assay: Antileishmanial activity against Leishmania donovani promastigotes assessed as reduction in parasite viability in presence of 100 uM iron chelator desferrioxamine measured after 24 hrs by microplate alamar blue assay; assay type: functional, organism-based
Procedure, shortened: (§1)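 L. donovani promastigotes (MHOM/NP/02/BPK282/0cl4, late log/stationary phase) seeded at 10^6 cells/mL in complete HOMEM, preincubated 24 h at 26 °C with desferrioxamine at four nontoxic doses (1:2 dilutions). Compounds added over a range spanning each one's IC50. Viability read by alamarBlue absorbance at 550/630 nm. FIC values plotted as isobolograms. Duplicates.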

Leishmania donovani [5] = assay: Antileishmanial activity against Leishmania donovani promastigotes assessed as reduction in parasite viability in presence of 50 uM iron chelator desferrioxamine measured after 24 hrs by microplate alamar blue assay; assay type: functional, organism-based; procedure, shortened: as §1
Leishmania donovani [6] = assay: Antileishmanial activity against Leishmania donovani promastigotes assessed as reduction in parasite viability in presence of 25 uM iron chelator desferrioxamine measured after 24 hrs by microplate alamar blue assay; assay type: functional, organism-based; procedure, shortened: as §1
Leishmania donovani [7] = assay: Antileishmanial activity against Leishmania donovani promastigotes assessed as reduction in parasite viability in presence of […] iron chelator desferrioxamine measured after 24 hrs by microplate alamar blue assay; assay type: functional, organism-based; procedure, shortened: as §1
Leishmania donovani [8] = assay: Additive antileishmanial activity against Leishmania donovani promastigotes measured after 24 hrs in presence of iron chelator desferrioxamine by microplate alamar blue assay; assay type: functional, organism-based; procedure, shortened: as §1
Leishmania donovani [9] = assay: Induction of ROS generation in Leishmania donovani promastigotes assessed as increase in intracellular ROS level at IC50 measured after 24 hrs by H2DCFDA probe based fluorimetry analysis; assay type: functional, organism-based
Leishmania donovani [10] = assay: Induction of ROS generation in Leishmania donovani promastigotes assessed as increase in intracellular ROS level at IC50 measured up to 60 mins by H2DCFDA probe based fluorimetry analysis; assay type: functional, organism-based; details: time min <=60
[11] = Drug localization in Leishmania donovani MHOM/NP/O2/BPK282/0cl4 promastigote at IC50 […] by TO-PRO-3 dye based confocal microscopy analysis; assay type: ADME
[12] = Drug localization in cytoplasm of Leishmania donovani MHOM/NP/O2/BPK282/0cl4 promastigote at IC50 incubated for 40 to 45 mins by TO-PRO-3 dye based confocal microscopy analysis; assay type: ADME, subcellular; details: time 40-45 min
[13] = Drug localization in nucleus of Leishmania donovani MHOM/NP/O2/BPK282/0cl4 promastigote at IC50 incubated for 40 to 45 mins by TO-PRO-3 staining based confocal microscopy analysis; assay type: ADME, subcellular; details: time 40-45 min
[14] = Drug localization in kinetoplast of Leishmania donovani MHOM/NP/O2/BPK282/0cl4 promastigote at IC50 incubated for 40 to 45 mins by TO-PRO-3 staining based confocal microscopy analysis; assay type: ADME, subcellular; details: time 40-45 min
Leishmania donovani [15] = assay: Antileishmanial activity against HePC-resistant wild type promastigote stage of Leishmania donovani MHOM/ET/67/HU3 infected in mouse macrophages assessed as reduction in parasite viability measured after 48 hrs by Giemsa staining-based assay; details: MHOM/ET/67/HU3, Macrophage
Leishmania donovani [16] = assay: Induction of ROS generation in Leishmania donovani promastigotes at 22 uM measured after 24 hrs by H2DCFDA probe based fluorimetry analysis; assay type: functional, organism-based
Procedure, shortened: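 Late log/stationary L. donovani promastigotes seeded at 10^6 cells mL–1 in HOMEM with 20% FBS and treated 24 h at 26 °C; untreated cells served as negative control. Cells were washed in PBS (pH 7.4), loaded with 10 μM H2DCFDA and kept 35 min in the dark at 26 °C. DCF fluorescence read at ex 488/em 530 nm over 1–60 min. Three independent experiments, each in triplicate.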

Leishmania donovani [17] = assay: Antileishmanial activity against Leishmania donovani MHOM/MA(BE)/67/ITMAP263 promastigotes infected in primary mouse peritoneal macrophage assessed as reduction in parasite viability measured after 4 days by Giemsa staining-based assay; assay type: functional, organism-based; details: MHOM/MA(BE)/67/ITMAP263, Peritoneal macrophage, 96 h

C=CCO[C@@]1(C(F)(F)F)O[C@@H]2C[C@@]3(C)C[C@H]4[C@H](C)CC[C@@H]([C@H]1C)[C@@]24OO3
IC50 (Leishmania donovani [1]): 1.6 µM | IC50 (Leishmania donovani [2]): 6.3 µM

OCCCCCCC1CCOOC2(CCCCCCCCCCC2)OOC1 (configuration not stated)
IC50 (Leishmania donovani [3]): 6.7 µM

COc1ccc(N[C@@]2(C(F)(F)F)O[C@@H]3C[C@@]4(C)C[C@H]5[C@H](C)CC[C@@H]([C@H]2C)[C@@]35OO4)cc1
IC50 (Leishmania donovani [1]): 0.38 µM | IC50 (Leishmania donovani [2]): 1.5 µM

CCCCC1(CCCC)CO[C@@](C)(OC)[C@@H](CNCCCn2ccnc2)C1 (racemic)
IC50 (Leishmania donovani [4]): 4.6 µM | IC50 (Leishmania donovani [5]): 5.6 µM | IC50 (Leishmania donovani [6]): 5.3 µM | IC50 (Leishmania donovani [7]): 5.4 µM | Activity (Leishmania donovani [8]): Active | Activity (Leishmania donovani [9]): Active | Activity (Leishmania donovani [10]): Active

CCCCC1(CCCC)CO[C@@](C)(OC)[C@@H](CNCCCCNc2c3ccc(Cl)cc3nc3ccc(OC)cc23)C1 (racemic)
Drug uptake [11]: Active

CCCCC1(CCCC)C[C@H](CNCCCCNc2ccc([N+](=O)[O-])c3nonc23)[C@](C)(OC)OO1 (racemic)
Drug uptake [12]: Active | Drug uptake [13]: Not Active | Drug uptake [14]: Active

CCCCC1(CCCC)C[C@H](CNCCCn2ccnc2)[C@](C)(OC)OO1 (racemic)
IC50 (Leishmania donovani [4]): 6.5 µM | IC50 (Leishmania donovani [5]): 9.3 µM | IC50 (Leishmania donovani [6]): 8.9 µM | IC50 (Leishmania donovani [7]): 6.6 µM | Activity (Leishmania donovani [8]): Active | Activity (Leishmania donovani [9]): Active | Activity (Leishmania donovani [10]): Active

CCCCCCCCCCCCCCCCOP(=O)([O-])OCC[N+](C)(C)C [MILTEFOSINE]
IC50 (Leishmania donovani [15]): 68.1 µM | IC50 (Leishmania donovani [1]): 1.9 µM | Activity (Leishmania donovani [16]): Active

NC[C@@H]1O[C@H](O[C@H]2[C@@H](O)[C@H](O[C@@H]3[C@@H](O)[C@H](N)C[C@H](N)[C@H]3O[C@H]3O[C@H](CO)[C@@H](O)[C@H](O)[C@H]3N)O[C@@H]2CO)[C@H](N)[C@@H](O)[C@@H]1O [PAROMOMYCIN]
IC50 (Leishmania donovani [17]): 19.7 µM
